Assay results from ChEMBL document CHEMBL1159328, “Cyclotheonamide E4 and E5, new potent tryptase inhibitors from an Ircinia species of sponge” (J Nat Prod, 2002).
*1 amine or outer side, *2 acyl side, *3 side chain or, on linkers, in order; H or OH if unused. Where a SMILES comes first, the peptide text is derived from it. Bridges are numbered along the chain shown (N, C = ends). [ ]: non-standard residue; d: D form. The star is where a group is joined. Arg(ψCOCO) = N=C(N)NCCC[C@H](N[*:1])C(=O)C(=O)[*:2]; X1 = O=C(/C=C/[C@H](Cc1ccc(O)cc1)N[*:1])[*:2]; aIle = CC[C@@H](C)[C@H](N)C(=O)O; Dap = NC[C@H](N)C(=O)O; PhAc = O=C(Cc1ccccc1)*

What was measured:
[1] = Inhibition of human tryptase in human cultured mast cell lysate
Outline: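 Tryptase source: lysate (detergent/hypotonic buffer) of umbilical cord blood-derived human mast cells, ≥12 weeks in culture with SCF and IL-6, 100% pure; 8 × 10³ cell equiv/mL lysate. Preincubated 10 min at 37 °C with varied inhibitor. Substrate: 0.2 mM tosyl-Gly-Pro-Arg-pNA, Tris pH 8.0 buffer; 30 min at 37 °C; A405.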

[2] = Inhibition of mouse tryptase in mouse bone marrow mast cell lysate
Outline: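 Lysate (detergent/hypotonic buffer) of CBA/J mouse femoral bone marrow cells cultured 5 weeks with mouse IL-3 (>99% mast cells), used at 8 × 10⁴ cell equiv/mL as tryptase source. 10 min 37 °C preincubation with varied inhibitor levels. Then 0.2 mM tosyl-Gly-Pro-Arg-pNA in Tris pH 8.0 buffer, 30 min 37 °C; absorbance at 405 nm.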

Prothrombin = Prothrombin (Homo sapiens, UniProt P00734); assay: Inhibition of human thrombin
Outline: (§1)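 Purified enzyme, preincubated 10 min at 37 °C with a range of inhibitor concentrations. Substrate: 0.2 mM N-p-tosyl-Gly-Pro-Arg p-nitroanilide, in 0.1 M Tris pH 8.0 with 1 mM CaCl2, 1 mM MgCl2, 1 M glycerol and 0.1% Triton X. Then 30 min at 37 °C; absorbance read at 405 nm.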

[3] = Inhibition of bovine trypsin; set-up: species or system Bos taurus; outline: as §1

In the case of `CCC(C)CC(=O)N[C@@H](C)C(=O)N[C@H]1CNC(=O)/C=C/[C@H](Cc2ccc(O)cc2)NC(=O)[C@H]([C@H](C)CC)NC(=O)C(=O)[C@H](CCCNC(=N)N)NC(=O)[C@@H]2CCCN2C1=O` (some centres not stated) [CYCLOTHEONAMIDE E4], the IC50 [1] is reported as 5.1 nM, the IC50 [2] is reported as 6.5 nM and the IC50 (Prothrombin) is reported as 7.4 nM. It also gave an IC50 [3] of 5.9 nM.
`CCC(C)CC(=O)N[C@@H](C)C(=O)N[C@H]1CNC(=O)/C=C/[C@H](Cc2ccc(O)c(O)c2)NC(=O)[C@H]([C@H](C)CC)NC(=O)C(=O)[C@H](CCCNC(=N)N)NC(=O)[C@@H]2CCCN2C1=O` (some centres not stated) [CYCLOTHEONAMIDE E5] gave an IC50 [1] of 84.7 nM, an IC50 [2] of 54.1 nM and an IC50 (Prothrombin) of 67.9 nM. The IC50 [3] was 37.3 nM.
Molecule `CC[C@@H](C)[C@@H]1NC(=O)C(=O)[C@H](CCCNC(=N)N)NC(=O)[C@@H]2CCCN2C(=O)[C@@H](NC(=O)[C@H](C)NC(=O)Cc2ccccc2)CNC(=O)/C=C/[C@H](Cc2ccc(O)cc2)NC1=O` [CYCLOTHEONAMIDE E] (PhAc-A[Dap]P[Arg(ψCOCO)][aIle][X1]; lactam 2-C) has an IC50 [1] of 6.9 nM, an IC50 [2] of 17 nM and an IC50 (Prothrombin) of 16.1 nM. For the same molecule, the IC50 [3] was 10.6 nM.
